Only some compounds are listed: those with a hit (about 3.6% of all), similar ones and a draw of the others.
EBNA-1 inh = blocks EBNA-1 binding to DNA | EBNA-1 DNA binding, fluorescence polarization | hit rate 0.34% among 300,000 | AID 1950 | inhibition, % at 14.8 µM; in the data active means inhibition above about 28%
HCV NS3 hel inh = blocks Hepatitis C virus NS3 helicase unwinding | NS3 helicase DNA unwinding, Cy5 molecular beacon fluorescence | hit rate 0.56% among 290,000 | AID 1800 | inhibition, % at 10.9 µM;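 active means inhibition above the mean of all tested compounds plus 3 SD, set per campaign, cut at about 35% in these data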
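Measured by: Cy5 fluorescence, 0 and 60 min reads / Assay system: NS3 helicase fragment of HCV / Control set: low DMSO, high thioflavine S at 110 µM / Times: 1 h reaction at 25 °C, ATP-initiated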
DNA FID counter = displaces DNA intercalator in HCV helicase counter-screen; hit rate 0.17% among 290,000; DNA fluorescent intercalator displacement, fluorescence; inhibition, % at 7.9 µM; in the data active means inhibition above about 37%;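 further: higher means more ethidium bromide displaced from hairpin DNA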
ZTA DNA inh = blocks Epstein-Barr virus ZTA, an EBNA-1 counter-screen | AID 2234 | ZTA-DNA binding, fluorescence polarization | inhibition, % at 11 µM | hit rate 0.15% among 320,000; in the data active means inhibition above about 33%
Target sequence (P03206 whole entry, looked up): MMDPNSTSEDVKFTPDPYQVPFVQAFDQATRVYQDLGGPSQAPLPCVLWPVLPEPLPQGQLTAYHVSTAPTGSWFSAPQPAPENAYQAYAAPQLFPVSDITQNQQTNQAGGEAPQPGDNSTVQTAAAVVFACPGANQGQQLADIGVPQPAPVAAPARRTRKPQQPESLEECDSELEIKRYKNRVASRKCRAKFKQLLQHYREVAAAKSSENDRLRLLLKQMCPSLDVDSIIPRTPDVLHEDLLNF
NR3A LBD binder = modulates the human NR3A ligand-binding domain | hit rate 2.5% among 340,000 | Tm shift relative to glycine control, % at 25 µM | NR3A LBD differential scanning fluorimetry, Tm shift; 0% = protein alone, 100% = glycine-bound protein;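 active means melting temperature shift of at least 10% of the positive control shift, at one fixed dose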
FGF22 binding = shifts melting point of recombinant human FGF22. Q9HCT0. AID 651658. activity (Tm shift, normalised), % at 9.99 µM. hit rate 1.5% among 340,000. recombinant FGF22 thermal shift, SYPRO orange fluorescence; percent of sucrose octasulfate shift, DMSO zero;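 active means mean Tm shift, scaled 0 neutral to 100 positive control, at about 1.3% or above, every replicate too, limit read from the data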
Target sequence (Q9HCT0 whole entry, looked up): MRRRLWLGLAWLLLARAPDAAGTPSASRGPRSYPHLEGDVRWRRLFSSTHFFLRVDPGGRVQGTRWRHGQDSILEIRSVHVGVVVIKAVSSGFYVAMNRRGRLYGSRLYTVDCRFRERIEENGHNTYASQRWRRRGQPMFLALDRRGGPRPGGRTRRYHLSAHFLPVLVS
A number is an active result.

Results for CC(=O)N(C)C[C@H]1Oc2cc(C#CCC(C)C)ccc2S(=O)(=O)N([C@H](C)CO)C[C@@H]1C ?
FGF22 binding: inactive

What do the screens show for `CCOP(=O)(O)c1cccc(OCCOCCOc2cccc(P(=O)(O)OCC)c2)c1`?
EBNA-1 inh: inactive; HCV NS3 hel inh: inactive; DNA FID counter: inactive; ZTA DNA inh: inactive; NR3A LBD binder: inactive; FGF22 binding: 44

Results for COc1ccc(NC(=O)c2ccc3[nH]c(C)c(C)c3c2)cc1 ?
HCV NS3 hel inh: inactive; DNA FID counter: inactive; NR3A LBD binder: 29; FGF22 binding: inactive

Results for O=C(c1cccnc1)N1CC[C@@H]2[C@H]1c1cc(C#Cc3cccnc3)ccc1N[C@@H]2CO ?
FGF22 binding: inactive

What do the screens show for `Cc1nc2ccc(NC(=O)c3ccco3)cc2s1`?
EBNA-1 inh: inactive; HCV NS3 hel inh: inactive; DNA FID counter: inactive; ZTA DNA inh: inactive; NR3A LBD binder: 16; FGF22 binding: inactive

What do the screens show for `C[C@@H]1CN([C@H](C)CO)C(=O)Cc2cc(NC(=O)C3CCCCC3)ccc2O[C@H]1CN(C)Cc1ccc(C(=O)O)cc1`?
FGF22 binding: inactive

What do the screens show for `O=c1oc2ccccc2cc1-c1nc2c(s1)CCc1ccccc1-2`?
EBNA-1 inh: inactive; HCV NS3 hel inh: inactive; DNA FID counter: inactive; ZTA DNA inh: inactive; NR3A LBD binder: inactive

How did Nc1ccc(C(=O)OCc2nc3c(ccc4ccccc43)[nH]2)cc1 do in these assays?
EBNA-1 inh: inactive; HCV NS3 hel inh: inactive; DNA FID counter: inactive; ZTA DNA inh: inactive; NR3A LBD binder: 27

What do the screens show for `CCCNC(=O)[C@H]1[C@H](CO)[C@H]2Cn3c(ccc(-c4cccc(F)c4)c3=O)[C@H]2N1C(=O)CC`?
FGF22 binding: inactive

Results for CC1CCc2sc(NC(=S)NC(=O)c3ccccc3)c(C#N)c2C1 (configuration not stated) ?
EBNA-1 inh: inactive; HCV NS3 hel inh: inactive; DNA FID counter: inactive; ZTA DNA inh: inactive; NR3A LBD binder: 22; FGF22 binding: inactive

Results for N#C[C@H]1[C@H](c2ccccc2)[C@@H](CO)N1C(=O)Cc1ccccc1 ?
FGF22 binding: inactive

What do the screens show for `CN1CCN(C(=O)CCN2C(=O)/C(=C\c3ccc(F)cc3)SC2=S)CC1`?
NR3A LBD binder: inactive; FGF22 binding: inactive

What do the screens show for `O=C(Nc1ccccc1)c1nc[nH]c1C(=O)NCCCNC(=O)c1[nH]cnc1C(=O)Nc1ccccc1`?
NR3A LBD binder: inactive; FGF22 binding: inactive

How did Cc1onc(-c2c(F)cccc2Cl)c1C(=O)OCC(=O)c1c[nH]c2ccccc12 do in these assays?
EBNA-1 inh: inactive; HCV NS3 hel inh: inactive; DNA FID counter: inactive; ZTA DNA inh: inactive; NR3A LBD binder: 13; FGF22 binding: inactive

How did CCC(=O)N1C[C@H]2[C@@H](c3ccccc31)[C@@H](CO)N2C(=O)Nc1ccccc1F do in these assays?
FGF22 binding: inactive

How did O=C(NN1C(=O)/C(=C/c2ccc(O)cc2)SC1=S)c1ccccc1O do in these assays?
EBNA-1 inh: inactive; HCV NS3 hel inh: inactive; DNA FID counter: inactive; ZTA DNA inh: inactive; NR3A LBD binder: 16; FGF22 binding: inactive

Results for CCn1c(Cc2cccs2)nnc1SCC(=O)NC(C)(C)C ?
EBNA-1 inh: inactive; HCV NS3 hel inh: inactive; DNA FID counter: inactive; ZTA DNA inh: inactive; NR3A LBD binder: inactive; FGF22 binding: 43

What do the screens show for `COc1ccc(CC(=O)Nc2cc(S(=O)(=O)N3CCOCC3)ccc2N2CCCC2)cc1`?
FGF22 binding: 43

How did O=C(CSc1ccc([N+](=O)[O-])cc1)Nc1cccc(S(=O)(=O)Nc2ccccc2F)c1 do in these assays?
EBNA-1 inh: inactive; HCV NS3 hel inh: inactive; DNA FID counter: inactive; ZTA DNA inh: inactive; NR3A LBD binder: 24; FGF22 binding: inactive

What do the screens show for `O=C(COc1ccc2ccccc2c1Br)NC(=S)Nc1cccc(CO)c1`?
EBNA-1 inh: inactive; HCV NS3 hel inh: inactive; DNA FID counter: inactive; ZTA DNA inh: inactive; NR3A LBD binder: 34.2
